# pIC50, pKd: −log10 of the molar value. Entries after “also recorded” stand apart in the source; their conditions may differ.
# What was measured:
# Blood coagulation assay = assay type: in vivo; details: C57BL/6 adult mice, 6 mg/kg orally, 24 h
# Summary of the method: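 Adult C57BL/6 mice (4 per group) received test compound orally at 6 mg/kg and were killed 24 h later. Blood was analysed for activated partial thromboplastin time, prothrombin time and thrombin time.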
# C57BL/6 adult mice [1] = assay: AAI-induced acute renal injury model in adult mice; assay type: in vivo
# Summary of the method: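 Male C57BL/6 mice aged 8 weeks received AAI 5 mg/kg i.p. for three consecutive days, with NaHCO₃ as the vehicle control. SFII 30 or 60 mg/kg was given by oral gavage 12 h before AAI and at each injection. Mice were killed 3 days after the first AAI dose. Blood creatinine was measured. Kidney sections were stained with Sirius red (37 °C, 30 min), and the stained fibrotic area was calculated.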
# L02 [2] = assay: Flow cytometry analysis of apoptosis in L02; assay type: cell-based, human
# Summary of the method: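 L02 cells were plated in 6-well plates overnight, then treated with AAI (20 or 50 μM) with or without SFII (5 or 10 μM) for 24 h. Cells were trypsinised, spun at 1000 rpm for 3 min, washed in PBS, and stained with Annexin V-FITC or -APC plus PI for 20 min at room temperature in the dark. Flow cytometry counted Annexin V⁺/PI⁺ and Annexin V⁺/PI⁻ cells as apoptotic.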
# infant mice [3] = assay: Infant mice acute injury model; assay type: in vivo
# Summary of the method: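 Male infant mice on postnatal day 14 were injected with NaHCO₃ or AAI. SFII 10 mg/kg was given 12 h before AAI; control groups were pretreated with olive oil 12 h before injection. Mice were killed 24 h after AAI. Liver and kidney were analysed by Western blot. For TUNEL, sections were quenched with 0.3% H₂O₂ (30 min, room temperature), incubated with TUNEL mix for 2 h at 37 °C in the dark, then streptavidin-HRP for 30 min at 37 °C. Apoptotic cell percentage was calculated.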
# C57BL/6 adult mice [4] = assay: AAI-induced renal fibrosis model in adult mice; assay type: in vivo
# Summary of the method: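 Renal fibrosis model in 8-week-old male C57BL/6 mice. A single AAI injection (10 mg/kg i.p.) was given; controls received NaHCO₃. SFII (30 or 60 mg/kg) was gavaged 12 h before AAI and then daily for 3 days; AAI-only mice received olive oil by the same schedule. Animals were killed 14 days after AAI, with body weight monitored.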
# HK-2 [5] = assay type: cell-based, human
# HK-2 [6] = assay: qRT-PCR of apoptosis-related genes in HK-2; assay type: cell-based, human; details: AAI with SFII, 24 h
# Summary of the method: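 HK-2 cells (DMEM/F12, 10% FBS, 1% antibiotic-antimycotic, 37 °C, 5% CO₂) were treated with AAI, SFII, or both for 24 h. Expression of apoptosis-related genes was then measured by qRT-PCR.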
# NQO1 [7] = molecular target: T1, NQO1 (Homo sapiens, UniProt P15559); assay: NQO1 activity assay in HK-2 cells; assay type: cell-based; details: HK-2, 5 μM, 8 h, vs control group
# T1 sequence (P15559 whole entry): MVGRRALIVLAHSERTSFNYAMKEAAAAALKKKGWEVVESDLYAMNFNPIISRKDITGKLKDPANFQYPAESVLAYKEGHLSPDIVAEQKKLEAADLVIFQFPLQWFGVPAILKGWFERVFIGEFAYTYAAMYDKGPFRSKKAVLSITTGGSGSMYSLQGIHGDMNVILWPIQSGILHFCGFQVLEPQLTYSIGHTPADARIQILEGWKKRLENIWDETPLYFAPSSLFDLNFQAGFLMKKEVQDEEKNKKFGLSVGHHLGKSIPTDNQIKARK
# Summary of the method: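 HK-2 cells (DMEM/F12, 10% FBS, 37 °C, 5% CO₂) were treated with test compound at 5 μM for 8 h before protein extraction. NQO1 activity was measured with a commercial NQO1 activity kit, reading absorbance at 440 nm on a microplate reader.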
# HK-2 [8] = assay: Flow cytometry analysis of apoptosis in HK-2; assay type: cell-based, human; details: AAI with SFII (10 or 20 μM), 24 h
# L02 [9] = assay: Cell proliferation assay; assay type: cell-based, human
# Summary of the method: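 CCK-8 proliferation in L02 cells (DMEM, 10% FBS, 37 °C, 5% CO₂). Cells were plated overnight in 96-well plates, then given AAI (dissolved in 1% NaHCO₃) and/or SFII (dissolved in DMSO). At 0, 24 and 48 h, medium was swapped for CCK-8 reagent, incubated 2 h at 37 °C, and absorbance was read at 450 nm.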
# infant mice [10] = assay: AAI-induced liver cancer model in infant mice; assay type: in vivo
# L02 [11] = assay: ALT and AST in culture medium of L02; assay type: cell-based, human; details: AAI (20 or 50 μM) with SFII (5 or 10 μM), 24 h, vs AAI alone
# Summary of the method: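 L02 cells were grown in DMEM with 10% FBS and 1% antibiotic-antimycotic at 37 °C, 5% CO₂. Cells were exposed to AAI (20 or 50 μM) with or without SFII (5 or 10 μM) for 24 h. Culture medium was then collected, and ALT and AST were measured with clinical aminotransferase test kits.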
# NQO1 [12] = molecular target: NQO1 (Mus musculus, UniProt Q64669); assay: NQO1 activity in kidney and liver tissues of mice; assay type: in vivo; details: adult mice, SFII 30, 60 mg/kg orally, 2.5 h
# NQO1 (Mus musculus, UniProt Q64669), sequence (Q64669 2-274 limits assumed): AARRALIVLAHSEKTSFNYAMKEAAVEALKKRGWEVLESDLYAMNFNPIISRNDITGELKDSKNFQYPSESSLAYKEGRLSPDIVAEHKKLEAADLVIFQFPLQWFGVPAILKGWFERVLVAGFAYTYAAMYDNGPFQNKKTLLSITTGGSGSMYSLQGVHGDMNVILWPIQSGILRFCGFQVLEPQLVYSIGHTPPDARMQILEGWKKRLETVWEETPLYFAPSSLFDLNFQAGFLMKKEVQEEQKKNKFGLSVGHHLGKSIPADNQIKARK
# Summary of the method: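 NQO1 activity in mouse kidney and liver samples was measured with a commercial NQO1 activity assay kit. Sample and reaction buffer were mixed in 96-well plates, and absorbance was read at 440 nm.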
# L02 [13] = assay type: cell-based, human
# NQO1 [14] = molecular target: T1, NQO1; assay: NQO1 enzyme activity test; assay type: biochemical
# NQO1 [15] = molecular target: T1, NQO1; assay: Surface plasmon resonance; assay type: binding
# L02 [16] = assay: qRT-PCR of apoptotic-related genes in L02; assay type: cell-based, human; details: AAI (20 or 50 μM) with SFII, 24 h
# NQO1 [17] = molecular target: T1, NQO1; assay: NQO1 activity assay in L02 cells; assay type: cell-based; details: 8 h
# Summary of the method: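 An NQO1-knockdown L02 line was made by infecting cells at 50% density with concentrated shNQO1 or shNC lentivirus plus polybrene for 10 h, then selecting with puromycin (2 μg/mL) for 48 h. Knockdown was verified by qRT-PCR and Western blot. NQO1 activity was measured with a commercial kit, reading absorbance at 440 nm.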
# HK-2 [18] = assay: Cell proliferation assay; assay type: cell-based, human
# Summary of the method: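 HK-2 cells were kept in DMEM/F12 with 10% FBS and 1% antibiotic-antimycotic at 37 °C, 5% CO₂. They were seeded in 96-well plates overnight, then treated with AAI (in 1% NaHCO₃) and SFII (in DMSO) for 48 h. Medium was replaced with CCK-8 reagent for 2 h at 37 °C, and absorbance was read at 450 nm.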
# NQO1 [19] = molecular target: T1, NQO1; assay: Comprehensive 2D NQO1 biochromatography retention; assay type: binding; details: 2D NQO1 column/C18 column/TOFMS
# [20] = test system: liver of adult and infant mice; assay: DNA damage in liver of adult and infant mice; assay type: in vivo; details: AAI 20 mg/kg, 24 h
# Summary of the method: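 Adult mice and 14-day-old infant mice were injected with PBS (negative control), diethylnitrosamine (positive control) or AAI 20 mg/kg, and killed after 24 h. Liver protein was extracted in lysis buffer and quantified by BCA. Proteins were separated by SDS-PAGE, transferred to nitrocellulose and imaged on an infrared scanner for DNA-damage markers.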
# [21] = adult mice renal fibrosis model
smiles,measurement,setting,value
"O=c1oc2ccccc2c(O)c1Cc1c(O)c2ccccc2oc1=O [dicoumarol, reference compound]",activated partial thromboplastin time (APTT),Blood coagulation assay,significantly elevate
same,prothrombin time (PT),Blood coagulation assay,significantly elevate
same,thrombin time (TT),Blood coagulation assay,significantly elevate
"COc1cccc(O)c1-c1cc(=O)c2c(O)c(OC)c(OC)c(OC)c2o1 [SFII, skullcapflavone II]","expressions of γ-H2AX, P53, cleaved-caspase-3, and cleaved-PARP-1 protein in kidney",C57BL/6 adult mice [1]; SFII 30 or 60 mg/kg oral + AAI 5 mg/kg,downregulated
same,blood CRE,"C57BL/6 adult mice [1]; SFII 30 or 60 mg/kg oral + AAI 5 mg/kg, 3 days, vs AAI alone",significantly declined
same,fibrosis area of kidney (Sirius red staining),"C57BL/6 adult mice [1]; SFII 30 or 60 mg/kg oral + AAI 5 mg/kg, vs AAI alone, dose-dependent",significantly limited
same,percentage of apoptotic cells in L02,"L02 [2]; AAI (20 μM, 50 μM) with SFII (5 or 10 μM), 24 h, vs AAI alone",significantly decreased
same,"apoptosis of L02, SFII alone",L02 [2]; SFII treatment alone,did not affect
same,expression of DNA damage and apoptosis-related proteins in liver and kidney,"infant mice [3]; SFII 10 mg/kg 12 h before AAI 20 mg/kg, 24 h",significantly decreased
same,cell apoptosis and interstitial fibrosis in kidney,infant mice [3]; SFII 10 mg/kg pre-treated + AAI 20 mg/kg,reduced cell apoptosis as well as interstitial fibrosis
same,proportion of apoptotic cells in the liver,"infant mice [3]; SFII 10 mg/kg pre-treated, vs AAI alone",decreased
same,renal histology (H&E and Sirius red staining),"C57BL/6 adult mice [4]; SFII 30 or 60 mg/kg gavage + single AAI 10 mg/kg i.p., day 14",effectively relieved renal tubular atrophy and interstitial fibrosis
same,"body weight, mice pretreated with SFII",C57BL/6 adult mice [4]; [21],no significant change
same,expression of γ-H2AX and downstream pro-apoptotic signaling in HK-2,"HK-2 [5]; AAI with SFII, 24 h",significantly decrease
same,"expression of apoptosis-related genes BAX, NOXA, PUMA, and BAK in HK-2",HK-2 [6],downregulated
same,inhibition of NQO1 activity in HK-2,NQO1 [7],more efficient NQO1 inhibitory effect
same,percentage of apoptotic cells in HK-2,HK-2 [8],reduced the percentage of apoptotic cells in HK-2 in a dose-dependent manner
same,inhibitory effect of AAI on cell proliferation in L02,"L02 [9]; AAI 20 μM + SFII 5 or 10 μM, 48 h, vs AAI alone",significantly relieved
same,"cell proliferation of L02, SFII alone",L02 [9]; SFII alone,barely affected
same,number of tumors per liver,"infant mice [10]; SFII 10, 30 or 60 mg/kg gavage 12 h before AAI 20 mg/kg, 16 weeks, dose-independently",significant decrease
same,kidney fibrosis,"infant mice [10]; SFII pretreated, 16 weeks after AAI administration",notably relieved
same,ALT level in culture supernatant of L02,L02 [11],decreased
same,AST level in culture supernatant of L02,L02 [11],decreased
same,NQO1 enzyme activity in kidney and liver in vivo,NQO1 [12],good inhibitory effect
same,"expression of P53, cleaved caspase-3, cleaved-PARP-1 and γ-H2AX in L02","L02 [13]; AAI (20 or 50 μM) with SFII, 24 h",efficaciously decrease
same,pIC50,NQO1 [14],5.54
same,pKd,NQO1 [15],5.38
same,"mRNA levels of BAX, NOXA, PUMA, and BAK in L02",L02 [16],significantly downregulate
same,inhibitory capability to NQO1 activity in L02,"NQO1 [17]; L02, 5 μM",significantly higher than oroxylin A
same,NQO1 activity of shNQO1-L02,"NQO1 [17]; NQO1 knockdown L02, SFII 5 μM",further reduced
same,AAI-induced inhibition of cell proliferation in HK-2,"HK-2 [18]; AAI 100 μM with SFII, 48 h",partially alleviated
same,activated partial thromboplastin time (APTT),Blood coagulation assay; 6 mg/kg,not significantly altered; also recorded: barely prolonged
same,prothrombin time (PT),Blood coagulation assay; 6 mg/kg,not significantly altered; also recorded: barely prolonged
same,thrombin time (TT),Blood coagulation assay; 6 mg/kg,not significantly altered; also recorded: barely prolonged
same,retention on NQO1 biochromatography,NQO1 [19],retention behaviors
"COc1cccc2c1cc([N+](=O)[O-])c1c(C(=O)O)cc3c(c12)OCO3 [AAI, Aristolochic acid I, reference compound]","elevation of blood CRE, fold change","C57BL/6 adult mice [1]; adult mice, AAI 5 mg/kg i.p. for 3 days, AAI alone",over 1.5
same,"body weight, AAI",C57BL/6 adult mice [4]; [21],intensive weight loss
same,expression of γ-H2AX in HK-2,"HK-2 [5]; AAI dose gradient, particularly at 100 μM",increase
same,anti-proliferative effect in L02,"L02 [9]; AAI 0, 5, 10, 20, 50, or 100 μM, 48 h",gradually intensified
same,DNA damage in the liver of adult mice,[20],scarcely caused DNA damage
same,γ-H2AX in the liver of infant mice,[20]; age 14 days,upregulation of γ-H2AX
same,γ-H2AX expression (DNA damage) in L02,L02 [13]; AAI 20 μM,considerable increase
same,AAI-induced proliferation inhibition in HK-2,"HK-2 [18]; different doses of AAI, compared with L02",better tolerance
COc1cc(O)c2c(=O)cc(-c3ccccc3)oc2c1 [tectochrysin],retention on NQO1 biochromatography,NQO1 [19],retention behaviors
COc1c(O)cc(O)c2c(=O)cc(-c3ccccc3)oc12 [wogonin],pIC50,NQO1 [14],4.99
same,retention on NQO1 biochromatography,NQO1 [19],retention behaviors
COc1c(O)cc2oc(-c3ccccc3)cc(=O)c2c1O [oroxylin A],inhibition of NQO1 activity in HK-2,NQO1 [7],did not notably inhibit
same,pIC50,NQO1 [14],6.03
same,pKd,NQO1 [15],6.06
same,activated partial thromboplastin time (APTT),Blood coagulation assay,not significantly altered
same,prothrombin time (PT),Blood coagulation assay,not significantly altered
same,thrombin time (TT),Blood coagulation assay,not significantly altered
same,retention on NQO1 biochromatography,NQO1 [19],retention behaviors
"C[C@@H]1C[C@H]2[C@@H]3CCC4=CC(=O)C=C[C@]4(C)[C@@]3(F)[C@@H](O)C[C@]2(C)[C@@]1(O)C(=O)CO [dexamethasone, reference compound]",retention on NQO1 biochromatography,NQO1 [19],no retention
